{"source": "ChEMBL document CHEMBL1150195", "about": "“The 1990 United States-Japan seminar on bioorganic marine chemistry, meeting report” (J Nat Prod, 1991)", "key": {"P388": {"system": "P388", "assay": "In vivo antitumor activity against mouse P388 cells at 0.125 mg/kg relative to control", "assay_type": "functional"}, "Candida albicans": {"system": "Candida albicans", "assay": "Antifungal activity against Candida albicans in presence of 50 ppm ergosterol", "assay_type": "functional", "outline": "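Candida albicans screened first by conventional agar disk diffusion. Samples active against C. albicans but not Escherichia coli were retested on agar-tryptic broth plates supplemented with ergosterol at 0–100 ppm. The assay picks out antifungal activity that depends on binding to membrane ergosterol.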"}, "[1]": {"assay": "Inhibition of protein phosphatase 2A"}, "L1210": {"system": "L1210", "assay": "Cytotoxicity against mouse L1210 cells at 0.1 ug/ml", "assay_type": "functional"}, "B16": {"system": "B16", "assay": "Cytotoxicity against mouse B16 cells", "assay_type": "functional, cell-based"}, "HCT-116": {"system": "HCT-116", "assay": "Cytotoxicity against human HCT116 cells", "assay_type": "functional, cell-based"}, "KB": {"system": "KB", "assay": "Cytotoxicity against human KB cells", "assay_type": "functional, cell-based"}, "Melanoma cell": {"system": "Melanoma cell", "assay": "In vivo antitumor activity against human melanoma cells xenografted in mouse at 160 ug/kg//injection relative to control", "assay_type": "functional"}, "Leukemia cell": {"system": "Leukemia cell", "assay": "In vivo antitumor activity against human leukemia cells xenografted in mouse at 160 ug/kg/injection relative to control", "assay_type": "functional"}}, "note": "pIC50: −log10 of the molar value.", "data": [{"smiles": "C/C=C\\[C@H](C)[C@H]1O[C@@]1(C)[C@@H](O)[C@H]1COC(=O)[C@H](O)[C@@H](OC)[C@H](C)C(=O)[C@H](C)[C@@H](O)/C(C)=C/[C@H](C)C(=O)CC[C@@H](C)C1=O", "values": [{"measurement": "T/C", "setting": "P388", "result": 190, "unit": "%"}]}, {"smiles": "C[C@@H]1[C@H](O)[C@@H](C)/C=C/C=C/C=C/C=C/C=C/C=C/C=C/[C@H](O[C@@H]2O[C@H](C)[C@@H](O)[C@H](N)[C@@H]2O)C[C@@H]2O[C@](O)(C[C@@H](O)C[C@@H](O)[C@H](O)CC[C@@H](O)C[C@@H](O)CC(=O)O[C@H]1C)C[C@H](O)[C@H]2C(=O)O", "note": "[AMPHOTERICIN B]", "values": [{"measurement": "Activity", "setting": "Candida albicans", "result": 50, "unit": "%"}]}, {"smiles": "COC[C@@H]([C@H](O)[C@H](O)C(=O)NCC[C@H](C)c1nc(/C=C/C[C@@H]2O[C@]3(C[C@@H](O)[C@@H]2C)O[C@H]([C@H](C[C@H](O)[C@H](C)[C@H](O)[C@H](C)/C=C(C)/C(C)=C/C=C/C(C)=C\\C#N)OC)[C@H](OP(=O)(O)O)C3(C)C)co1)N(C)C", "note": "[CALYCULIN A]", "values": [{"measurement": "pIC50", "setting": "[1]", "result": 9.05}]}, {"smiles": "COC[C@@H]([C@H](O)[C@H](O)C(=O)NCC[C@H](C)c1nc(/C=C/C[C@@H]2O[C@]3(C[C@@H](O)[C@@H]2C)O[C@H]([C@H](C[C@H](O)[C@H](C)[C@H](O)[C@H](C)/C=C(C)/C(C)=C/C=C/C(C)=C/C#N)OC)[C@H](OP(=O)(O)O)C3(C)C)co1)N(C)C", "note": "[CALYCULIN B]", "values": [{"measurement": "pIC50", "setting": "[1]", "result": 9.05}]}, {"smiles": "COC[C@@H]([C@H](O)[C@H](O)C(=O)N[C@H](C)C[C@H](C)c1nc(/C=C/C[C@@H]2O[C@]3(C[C@@H](O)[C@@H]2C)O[C@H]([C@H](C[C@H](O)[C@H](C)[C@H](O)[C@H](C)/C=C(C)/C(C)=C/C=C/C(C)=C/C#N)OC)[C@H](OP(=O)(O)O)C3(C)C)co1)N(C)C", "note": "[CALYCULIN D]", "values": [{"measurement": "pIC50", "setting": "[1]", "result": 9.05}]}, {"smiles": "COC[C@@H]([C@H](O)[C@H](O)C(=O)NCC[C@H](C)c1nc(/C=C/C[C@@H]2O[C@]3(C[C@@H](O)[C@@H]2C)O[C@H]([C@H](C[C@H](O)[C@H](C)[C@H](O)[C@H](C)/C=C(C)/C(C)=C\\C=C\\C(C)=C/C#N)OC)[C@H](OP(=O)(O)O)C3(C)C)co1)N(C)C", "note": "[CALYCULIN E]", "values": [{"measurement": "pIC50", "setting": "[1]", "result": 9.05}]}, {"smiles": "COC[C@@H]([C@H](O)[C@H](O)C(=O)NCC[C@H](C)c1nc(/C=C/C[C@@H]2O[C@]3(C[C@@H](O)[C@@H]2C)O[C@H]([C@H](C[C@H](O)[C@H](C)[C@H](O)[C@H](C)/C=C(C)/C(C)=C\\C=C\\C(C)=C\\C#N)OC)[C@H](OP(=O)(O)O)C3(C)C)co1)N(C)C", "note": "[CALYCULIN F]", "values": [{"measurement": "pIC50", "setting": "[1]", "result": 9.05}]}, {"smiles": "COC[C@@H]([C@H](O)[C@H](O)C(=O)N[C@H](C)C[C@H](C)c1nc(/C=C/C[C@@H]2O[C@]3(C[C@@H](O)[C@@H]2C)O[C@H]([C@H](C[C@H](O)[C@H](C)[C@H](O)[C@H](C)/C=C(C)/C(C)=C\\C=C\\C(C)=C/C#N)OC)[C@H](OP(=O)(O)O)C3(C)C)co1)N(C)C", "note": "[CALYCULIN G]", "values": [{"measurement": "pIC50", "setting": "[1]", "result": 9.05}]}, {"smiles": "COC[C@@H]([C@H](O)[C@H](O)C(=O)N[C@H](C)C[C@H](C)c1nc(/C=C/C[C@@H]2O[C@]3(C[C@@H](O)[C@@H]2C)O[C@H]([C@H](C[C@H](O)[C@H](C)[C@H](O)[C@H](C)/C=C(C)/C(C)=C\\C=C\\C(C)=C\\C#N)OC)[C@H](OP(=O)(O)O)C3(C)C)co1)N(C)C", "note": "[CALYCULIN H]", "values": [{"measurement": "pIC50", "setting": "[1]", "result": 9.05}]}, {"smiles": "COC[C@@H]([C@H](O)[C@H](O)C(=O)N[C@H](C)C[C@H](C)c1nc(/C=C/C[C@@H]2O[C@]3(C[C@@H](O)[C@@H]2C)O[C@H]([C@H](C[C@H](O)[C@H](C)[C@H](O)[C@H](C)/C=C(C)/C(C)=C/C=C/C(C)=C\\C#N)OC)[C@H](OP(=O)(O)O)C3(C)C)co1)N(C)C", "note": "[CALYCULIN]", "values": [{"measurement": "pIC50", "setting": "[1]", "result": 9.05}]}, {"smiles": "CC[C@H]1CCCC[C@@]2(C[C@@H]3CC[C@@H]4[C@H](C(=O)OCCCCCCCCCCCCCCCC(=O)N(CCCN)C[C@@H](O)CCN)[C@]5(CCC[C@@H](C)O5)N=C(N2)N34)O1", "note": "[CRAMBESCIDIN 800]", "values": [{"measurement": "Activity", "setting": "L1210", "result": 98, "unit": "%"}]}, {"smiles": "CC[C@H]1CCCC[C@@]2(C[C@@H]3CC[C@]4(O)[C@H](C(=O)OCCCCCCCCCCCCCCCC(=O)N(CCCN)C[C@@H](O)CCN)[C@]5(CCC[C@@H](C)O5)N=C(N2)N34)O1", "note": "[CRAMBESCIDIN 816]", "values": [{"measurement": "Activity", "setting": "L1210", "result": 98, "unit": "%"}]}, {"smiles": "CC[C@@H]1CCCC[C@]2(C[C@H]3CCC4(O)C(C(=O)OCCCCCCCCCCCCCCCCC(=O)N(CCCN)CC(O)CCN)[C@@]5(CCC[C@H](C)O5)N=C(N2)N34)O1", "note": "(stereo partly drawn) [CRAMBESCIDIN 830]", "values": [{"measurement": "Activity", "setting": "L1210", "result": 98, "unit": "%"}]}, {"smiles": "CC[C@@H]1CCCC[C@]2(C[C@H]3CCC4(O)C(C(=O)OCCCCCCCCCCCCCCCCCC(=O)N(CCCN)CC(O)CCN)[C@@]5(CCC[C@H](C)O5)N=C(N2)N34)O1", "note": "(stereo partly drawn) [CRAMBESCIDIN 844]", "values": [{"measurement": "Activity", "setting": "L1210", "result": 98, "unit": "%"}]}, {"smiles": "[H][C@]12Nc3c4cccc3[C@]13C1=C(N=C(O1)[C@H](C(C)C)NC(=O)[C@@H](NC(=O)[C@@H](O)C(C)C)Cc1ccc(c3c1)O2)c1nc(Cl)c(o1)-c1c(Cl)[nH]c2cccc-4c12", "note": "[DIAZONAMIDE A]", "values": [{"measurement": "IC50", "setting": "B16", "result": "< 0.015", "unit": "µg/mL"}, {"measurement": "IC50", "setting": "HCT-116", "result": "< 0.015", "unit": "µg/mL"}]}, {"smiles": "CO/N=C/CCCCCCC[C@@H](C)CCCCCCCCCCc1cccnc1", "note": "[IKIMINE A]", "values": [{"measurement": "IC50", "setting": "KB", "result": 5, "unit": "µg/mL"}]}, {"smiles": "CO[C@H]1C[C@H](CC[C@H](C)[C@H](O)[C@H](C)[C@H]2OC(=O)/C=C/C(C)=C/C[C@H](O)C[C@@H]3CCC[C@H](C[C@H](OC)[C@@H](C)[C@@H](O)C[C@@H](O)[C@H](C)[C@H](O)[C@@H](C)[C@H]([C@@H](C)CC[C@H]4C[C@H](OC)C[C@H](C)O4)OC(=O)/C=C/C(C)=C/C[C@H](O)C[C@@H]4C=CC[C@H](C[C@H](OC)[C@@H](C)[C@@H](O)C[C@@H](O)[C@@H]2C)O4)O3)O[C@@H](C)C1", "note": "[ISOSWINHOLIDE A]", "values": [{"measurement": "IC50", "setting": "KB", "result": 1.1, "unit": "µg/mL"}]}, {"smiles": "CC[C@H](C)[C@H]1NC(=O)[C@@H](NC(=O)[C@@H](CC(C)C)N(C)C(=O)[C@@H]2CCCN2C(=O)C(C)=O)[C@@H](C)OC(=O)[C@H](Cc2ccc(OC)cc2)N(C)C(=O)[C@@H]2CCCN2C(=O)[C@H](CC(C)C)NC(=O)[C@@H](C)C(=O)[C@H](C(C)C)OC(=O)C[C@@H]1O", "note": "[PLITIDEPSIN]", "values": [{"measurement": "T/C", "setting": "Melanoma cell", "result": 218, "unit": "%"}, {"measurement": "T/C", "setting": "Leukemia cell", "result": 210, "unit": "%"}]}, {"smiles": "CO[C@@H]1C[C@@H](O)C[C@@H](O)[C@H](C)[C@@H]([C@@H](C)[C@@H](O)[C@@H](C)CC[C@H]2C[C@H](OC)C[C@H](C)O2)OC(=O)/C=C/C(C)=C/C[C@H](O)C[C@@H]2C=CC[C@H](C[C@H](OC)[C@@H](C)[C@@H](O)C[C@@H](O)[C@H](C)[C@@H]([C@@H](C)[C@@H](O)[C@@H](C)CC[C@H]3C[C@H](OC)C[C@H](C)O3)OC(=O)/C=C/C(C)=C/C[C@H](O)C[C@@H]3CCC[C@H](C1)O3)O2", "note": "[SWINHOLIDE B]", "values": [{"measurement": "IC50", "setting": "KB", "result": 0.04, "unit": "µg/mL"}]}, {"smiles": "CO[C@H]1C[C@H](CC[C@H](C)[C@H](O)[C@H](C)[C@H]2OC(=O)/C=C/C(C)=C/C[C@H](O)C[C@@H]3C=CC[C@@H](C[C@H](OC)[C@@H](C)[C@@H](O)C[C@@H](O)[C@H](C)[C@@H]([C@@H](C)[C@@H](O)[C@@H](C)CC[C@H]4C[C@H](OC)C[C@H](C)O4)OC(=O)/C=C/C(C)=C/C[C@H](O)C[C@@H]4C=CC[C@@H](C[C@H](OC)[C@@H](C)[C@@H](O)C[C@@H](O)[C@@H]2C)O4)O3)O[C@@H](C)C1", "note": "[Swinholide A]", "values": [{"measurement": "IC50", "setting": "KB", "result": 0.04, "unit": "µg/mL"}]}, {"smiles": "CO[C@H]1C[C@H](CC[C@H](C)[C@H](O)[C@H](C)[C@H]2OC(=O)/C=C/C(C)=C/C[C@H](O)C[C@@H]3CCC[C@H](C[C@H](OC)[C@@H](C)[C@@H](O)C[C@@H](O)[C@H](C)[C@@H]([C@@H](C)[C@@H](O)[C@@H](C)CC[C@H]4C[C@H](O)C[C@H](C)O4)OC(=O)/C=C/C(C)=C/C[C@H](O)C[C@@H]4C=CC[C@H](C[C@H](OC)[C@@H](C)[C@@H](O)C[C@@H](O)[C@@H]2C)O4)O3)O[C@@H](C)C1", "note": "[swiholide C]", "values": [{"measurement": "IC50", "setting": "KB", "result": 0.04, "unit": "µg/mL"}]}]}
